# Laboratory results taken from the EternaBench riboswitch data.
# Tested on: MS2 coat protein
# Assay: apparent Kd, MS2 coat protein; higher = weaker binding; RNA-MaP array
# Outline: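 Fluorescently labeled MS2 coat protein, from 1.5 nM to 3 μM, was incubated at room temperature with designed RNAs transcribed on an Illumina sequencing chip from sequenced DNA templates. Times ran from 0.8–1.5 h at the lowest concentrations to 10–20 min at the highest, in Tris-HCl pH 7.5 buffer with KCl, MgCl2, BSA, DTT, tRNA and Tween20, with or without input ligand. Each apparent Kd is the median of per-cluster binding-curve fits, and designs with fewer than 10 measured clusters were excluded.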
# [1] = designed as: OFF switch for flavin mononucleotide, no ligand
# [2] = ligand present: flavin mononucleotide, designed as: OFF switch for flavin mononucleotide
# [3] = designed as: ON switch for flavin mononucleotide, no ligand
# [4] = ligand present: flavin mononucleotide, designed as: ON switch for flavin mononucleotide
# [5] = designed as: OFF switch for theophylline, no ligand
# [6] = ligand present: theophylline, designed as: OFF switch for theophylline
# [7] = designed as: OFF switch for tryptophan, no ligand
# [8] = ligand present: tryptophan, designed as: OFF switch for tryptophan
# [9] = designed as: ON switch for tryptophan, no ligand
# [10] = ligand present: tryptophan, designed as: ON switch for tryptophan
Sequence,apparent Kd [1],apparent Kd [2],apparent Kd [3],apparent Kd [4],further results
CGGCGCUUAGGAUAUUAGAGAUGCAACAUGAGGAUCACCCAUGUGAUGAGGGUUGGCAGCUAAGAAGGAAGCAUCC,86 nM,61.5 nM,–,–,–
CAAAUGUGCACUCGUGAUACAUGAGGAUCACCCAUGUCAACUAAGGAUAUCUGGAAGUCACAUCGAGAGAAGGUAGCGUACCCU,10.5 nM,9.44 nM,–,–,–
UACAUUAUAGAGAAGGAUUACUCACACAUGAGGAUCACCCAUGUGUCCAUCAUGGCUGUAGGUUAAUAGGAUAUCUUAGAAGUG,64.1 nM,155 nM,–,–,–
CUGCAGACCCAGAAGGUUCACAUGAGGAUCACCCAUGUGCCUAUCAAUAAGUAAGGUAAAGGCUGAAAGGAUAUGGGUAAAGGA,–,–,10.7 nM,8.47 nM,–
UGAUGUAACAGAGGAUAUCACUCAAAUGCGGGCAUGUCGCACAUGUACAUGAGGAUCACCCAUGUUGAGAAGGCUGUGGUGCAA,–,–,145 nM,47.5 nM,–
CUAUGGGAUAAGGAUAUAAUAAUUGAGAAGGAGUUAGAAGGUAUAACAUGAGGAUCACCCAUGUGAGGGCCCUA,9.22 nM,9.07 nM,–,–,–
UAGUAACAUGAGGAUCACCCAUGUGAGGAUAUCUGGCUAGGCUAAAGCAGAGAAACCAAGAGAAGGCACGGGAU,19.4 nM,20.8 nM,–,–,–
CUUUGUGGCCAAGGAUAUCCUGGCACAGUACAUGAGGAUCACCCAUGUCGAAGACAUGGUCGUACGGAGAAGGUGGGCACCCUC,–,–,511 nM,–,–
CGGUGACAUGAGGAUCACCCAUGUAAGGAUAUACCGGUUGAAGAUAAUAGCGACGGCGGAAGAAGGUACCUACA,32 nM,25.9 nM,–,–,–
AAUAGAGAGCAGAAGGCCCUAGUUAUCGGCAUGGGAGGAUAUGCACCAGAUAAUAACAUGAGGAUCACCCAUGUUGAAUAAGAA,–,–,19.4 nM,6.46 nM,–
GAGCGCAGUUUACAACAUACUAACACAGAUACCAGAAAUUUUAUGUUCCCUUGGCAGCUGACAACAUGAGGAUCACCCAUGUGCU,–,–,–,–,apparent Kd [5]: 17.1 nM; apparent Kd [6]: 17.7 nM
ACAUCCACCAAGAAGGCUGGUGCGGCACUUAAGUCGUUCACAUGAGGAUCACCCAUGUCGUAUACAGAGGAUAUUGAGGUUUUC,39.1 nM,38.7 nM,–,–,–
CCUCAACAUGAGGAUCACCCAUGUCAGGAUAUCUAGGAGACAUCACAUGCGUCCGAUGAGAGAAGGGACACAGU,25.1 nM,27.5 nM,–,–,–
UAAGUUUUAGAGAAGGCCUGGAAUUGCUGUGCAGGAGGAUAUCUGGGACAUGAGGAUCACCCAUGUAGCCGCUAAGCGUAAGGG,46.6 nM,83.1 nM,–,–,–
GAUCCGUACCAGACCUUCAAUGGACUCAGUCGAGGACCGGUACGGCCGCCACUCGGAGAAGAACAUGAGGAUCACCCAUGUGAUG,–,–,–,–,apparent Kd [7]: 36.3 nM; apparent Kd [8]: 53.8 nM
UACAUGAGGAUCACCCAUGUUUAUUGGUAGAACGGAUAAUGGGAGGAUAUGAACCGAUCAGAUCAUCAGAAGGCCCUUAAUGGG,–,–,29 nM,20 nM,–
GGAAAACCUCGAGGAUAUAGCACAUGAGGAUCACCCAUGUACCAUAAGUGUUGACAAAAGAGAGACUAGAAGGCGAAUCAAACC,–,–,13.1 nM,11.6 nM,–
UCAUGAAAGUCAGGAUAUGGCCACAUGAGGAUCACCCAUGUUUGCUUUAUCGAGCGAAACUGAGACCAGAAGGGACGGACAUUC,–,–,20.8 nM,11.1 nM,–
AUUGUCAAGUCGGCCGCCACUUCUGCCAUGGCCACCAGUCGACAUGAGGAUCACCCAUGUCUCUUAAGGACCGGGACUUUCAAUU,–,–,–,–,apparent Kd [9]: 13.2 nM; apparent Kd [10]: 12.1 nM
AUCACAACCAAGAAGGGUCAGAUAACUCGAGAGACAGGAUAUUGAACAACAUAGUCAACAUGAGGAUCACCCAUGUAAAAUAAA,–,–,54 nM,24.2 nM,–
CCAUGUAAUGUAAGGAUAUUCCAGGUAAUUACUUUGAAGAAGGUACAUGAGGAUCACCCAUGUGGAAACGAAUG,18.6 nM,64.5 nM,–,–,–
GUACCUCCUCAGAAGGCGCGUAGAGCCGGCACAUGAGGAUCACCCAUGUCGAGGCGAAAUGCAGGCGAGGAUAUGAAGGGUUUC,–,–,4.88 nM,4.92 nM,–
UGGGUUACCUCAGGAUAUCGCCUUGUACAUGAGGAUCACCCAUGUAGUAUCGGCCGUGUGUGCAUCGAGAAGGGAGUAACCUUC,75.2 nM,53.5 nM,–,–,–
UUUACACACUCAGGAUAUGAAUUCAAUUUAUCGGGCCGCUAACAUGAGGAUCACCCAUGUAACAUUCAGAAGGGAGAAGAGCCA,17.5 nM,13.7 nM,–,–,–
ACCUAUACUCCAGGAUAUCAAGACCGAUGACAUGAGGAUCACCCAUGUCAAUCAAAACCAUGACGUGAGAAGGGGAGGCUCGUC,–,–,6.5 nM,6.05 nM,–
CUCUUGGCCGCAGUACGUUUAUAGACCUAUCGAGGACCGGUACGGCCGCCACUCGGUUAGUCACAUGAGGAUCACCCAUGUGUCC,–,–,–,–,apparent Kd [7]: 17.7 nM; apparent Kd [8]: 29.9 nM
CCGCGACAUGAGGAUCACCCAUGUGAUUUGACCUCCGGCACGAGAAGGUUCCGACCAAACGGCCGAAAGGAUAUCGUCCCAGAG,–,–,64.1 nM,38.6 nM,–
UCCCUACCGUCGGCCGCCACUGGGUCAUACAGUUCGUAACUACAUGAGGAUCACCCAUGUGCAGCCAGGACCGGGACGCGCCUUG,–,–,–,–,apparent Kd [9]: 177 nM; apparent Kd [10]: 106 nM

Sequence,apparent Kd [1],apparent Kd [2],apparent Kd [3],apparent Kd [4],further results
GCGAAGCGAGGAUAUUAAUCCGUACACAUGAGGAUCACCCAUGUGAAUCAAUCAUGUGGUUAAGAAGGCGCGUGGG,541 nM,73.2 nM,–,–,–
UAACGUAGCCGAGGAUAUAGUAGCGAUCAACAGAAACAUGAGGAUCACCCAUGUGCCACAAAAGACUAGAAGGCGGGCAACCCA,–,–,15.4 nM,11.2 nM,–
UAUCGGGCAGGAUAUACAUGCGAUUACACUCUUCGGAAAGUACAUGAGGAUCACCCAUGUAGAAGGGCCAAGUG,10.4 nM,11 nM,–,–,–
UCACUCUGCCGAGGAUAUGCUGGGUCUGACAUGAGGAUCACCCAUGUAACGGGCAGAGUGUUCCAGCAGAAGGCGGCCAGUACC,–,–,42.5 nM,44.6 nM,–
AUAGAACAUGAGGAUCACCCAUGUAGAAAAUCAGCAGGAUAUGUGAUCACUCCGUAAUUGACAGAAGGGCUAACAA,–,–,68.2 nM,28.8 nM,–
GAUUGCGGUGUGAGGAUAUCUGUUUAACAAAAGCCAGAGAAGGCACAUGAGGAUCACCCAUGUAGAUGCCGGCC,8.38 nM,10.5 nM,–,–,–
ACAACUGCAGGAUAUACGAGGGCCGAGGUAUCCGUCCUCGGACAUGAGGAUCACCCAUGUAGAAGGGCAACGAU,20.9 nM,24.1 nM,–,–,–
CCUCGGCCAUCAGGAUAUCAUUCUCCGAUGCGGAACAUGAGGAUCACCCAUGUUGGGUACCCGUGUGAGAAGGGAUGCGUACGG,74.3 nM,62.2 nM,–,–,–
GACAGAAGGUAGAAGGUGGUUCUCCUCACCCACUUUGAGGACAUGAGGAUCACCCAUGUCAAAACCAAGGAUAUACUACGUCGU,–,–,89.8 nM,18.2 nM,–
CGCGAGACGGCGGCCGCCACUUGUUGUUGGAAACUCGAGUUACAUGAGGAUCACCCAUGUCCUUAAAGGACCGGGCCGUAAGUAA,–,–,–,–,apparent Kd [9]: 226 nM; apparent Kd [10]: 164 nM
GCGUGAGCGACGUGUCUUCCACAUGAGGAUCACCCAUGUCGCAGAAGGACUUGAAUCGUAUUAAAGUAGGAUAUGCGUAGGACG,–,–,38.3 nM,29 nM,–
CGUCUGUGAGGAUAUGGUCGAGGUUGGUGAAUUACUUACAUCCAGAAGGCACAUGAGGAUCACCCAUGUACAUC,10.5 nM,13.8 nM,–,–,–
UGCCUCCAGCGAGGAUAUAUGUAGAGAUACACCAUAGAAGGCGCUGUAGUGGAACAUGAGGAUCACCCAUGUGACCUCGCCCGG,13.2 nM,17.6 nM,–,–,–
GUGAUGCCUUACACAUGAGGAUCACCCAUGUGGUGUAAGCGUAGAAGGUGAAUAUAUUCCAUAGUCAAGGAUAUACGAACAAUC,12.2 nM,11.5 nM,–,–,–
GGGUUACUCUAUGAUACCAGUUCCAUGCCGAAACCUGUGUACAUGAGGAUCACCCAUGUGAACCCUUGGCAGCAUUAAUCAACUG,–,–,–,–,apparent Kd [5]: 97.5 nM; apparent Kd [6]: 258 nM
GUCGGUGCAGGAUAUCGAGGCGCCAACAUGAGGAUCACCCAUGUGUGUGAUCGGGUGCACCGAGAAGGGCACUUGC,110 nM,345 nM,–,–,–
CGACAUAACCGAGGAUAUCGCUGACGUAAGCACAUGAGGAUCACCCAUGUGAGUGAGAGUGAGUACGAGAAGGCGGAAUUAAGG,–,–,53.3 nM,16.5 nM,–
AUGAAAAGUACAGGAUAUAUAUAAACACAAAACGGACAUGAGGAUCACCCAUGUUGACGUUGUCAAUAGAAGGGUACCAACACA,–,–,26.1 nM,10.7 nM,–
GAAAGGUGAGGAUAUACAUGAGGAUCACCCAUGUGUAGAAAUAGAAAGAAAAUCUCAAGUAGAAGGCACAAACA,11.3 nM,13.7 nM,–,–,–
CUGCUCUGUACUGAAGGAGAUACAUGAGGAUCACCCAUGUGCAGAAGGUGCUCAUUAAUAAUCGGCAAGGAUAUGCGGGCUUGA,–,–,925 nM,390 nM,–
UGGCUUGAAGGAUAUACAUGAGGAUCACCCAUGUAUCGCUAAAAGAGAAAUCCAUAAUGUAGAAGGUCAUCCCA,8.91 nM,12 nM,–,–,–
GCCCUGUGACUAGGAUAUGCCGGGAAACACAUCGCAGAAGGAGUCCACUCAUGUCGACAUGAGGAUCACCCAUGUACCAGGGUU,40.6 nM,29.9 nM,–,–,–
AGAUUCUCUGAAGGAUAUCGCGUUUAUUUCGAGCGAGAAGGUCAAUUAUGGGAGAUGCACAUGAGGAUCACCCAUGUUCGAAAA,339 nM,119 nM,–,–,–
CCGCCUCGCGUCAGGAUAUGUAACAAUUGUCAAAUACAGAAGGGACAUGAGGAUCACCCAUGUUUACAUACCAA,18 nM,42.2 nM,–,–,–
UUGAUUACCCAAGCGUGAUGGUCCUAGGAACGAGGACCGGUACGGCCGCCACUCGCAAGCAAACAUGAGGAUCACCCAUGUUUAU,–,–,–,–,apparent Kd [7]: 13.1 nM; apparent Kd [8]: 23 nM
CUCGUACAUGAGGAUCACCCAUGUCAGGAUAUUACUGUCGAGUCCAAAACUAGAAAGGUAAGAAGGGACACAUU,13.3 nM,17.8 nM,–,–,–
GACCAUCACCAGAAGGUCCUCCACCAGCGAGAUCCGACAUGAGGAUCACCCAUGUACUGUGGAUGGAAGGAUAUGGAAGGCUCU,46.9 nM,116 nM,–,–,–
